Activity calls are given as the source filed them. No cut-off for these calls is given here.

The target of data set [1] is T1, Prostaglandin G/H synthase 1 (Rattus norvegicus, UniProt Q63921).
T1 sequence (Q63921 whole entry): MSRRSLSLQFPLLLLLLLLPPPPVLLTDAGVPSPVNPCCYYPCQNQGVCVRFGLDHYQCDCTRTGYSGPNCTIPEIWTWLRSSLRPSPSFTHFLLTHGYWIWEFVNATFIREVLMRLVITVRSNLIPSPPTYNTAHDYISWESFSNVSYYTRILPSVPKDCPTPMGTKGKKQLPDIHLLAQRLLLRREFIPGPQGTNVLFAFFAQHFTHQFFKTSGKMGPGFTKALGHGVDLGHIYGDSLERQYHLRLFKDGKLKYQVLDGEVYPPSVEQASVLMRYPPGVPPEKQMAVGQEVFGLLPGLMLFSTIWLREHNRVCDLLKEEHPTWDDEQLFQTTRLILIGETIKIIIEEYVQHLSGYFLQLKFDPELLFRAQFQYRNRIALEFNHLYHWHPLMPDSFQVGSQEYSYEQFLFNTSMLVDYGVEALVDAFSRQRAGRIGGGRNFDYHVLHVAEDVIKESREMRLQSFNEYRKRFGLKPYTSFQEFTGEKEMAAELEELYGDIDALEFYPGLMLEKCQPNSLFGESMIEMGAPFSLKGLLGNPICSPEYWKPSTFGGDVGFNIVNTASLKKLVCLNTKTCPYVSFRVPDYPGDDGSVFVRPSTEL
Put plainly: Inhibition of COX-1 in rat peritoneal macrophages assessed as reduction in [125I]-6-Keto-PGF1alpha production using arachidonic acid as substrate pretreated for 30 mins followed by substrate addition measured after 30 mins. The method, boiled down:
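Rat peritoneal macrophages were elicited with 5 mL 0.5% gelatin i.p. and harvested after 5 h. Cells were washed, seeded at 1.0 × 10^6/mL and adhered 24 h at 37 °C, 5% CO2, then kept 24 h in 0.5% FCS RPMI-1640. Compounds at several concentrations were added for 30 min, then arachidonic acid for 30 min. 125I-6-keto-PGF1α was read by kit, and IC50 was taken as the concentration halving radioactivity.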

A short description of data set [2]: Dissociation constant, pKa of the compound. The class given is physicochemical.
Data set [3] is described as follows: Selectivity index, ratio of IC50 for COX1 in rat peritoneal macrophages to IC50 for COX2 in rat peritoneal macrophages. The method, boiled down:
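Both IC50s come from gelatin-elicited rat peritoneal macrophages given 0.5% FCS RPMI-1640 for 24 h, then compound for 30 min and arachidonic acid for 30 min. COX-1 was read as 125I-6-keto-PGF1α. For COX-2, cells first had 10% FCS for 1 h, a PBS rinse and […] LPS for 8 h, and supernatant PGE2 was read. Each IC50 is the concentration halving radioactivity.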

Data set [4] deals with T2, Prostaglandin G/H synthase 2 (Rattus norvegicus, UniProt P35355).
T2 sequence (P35355 whole entry): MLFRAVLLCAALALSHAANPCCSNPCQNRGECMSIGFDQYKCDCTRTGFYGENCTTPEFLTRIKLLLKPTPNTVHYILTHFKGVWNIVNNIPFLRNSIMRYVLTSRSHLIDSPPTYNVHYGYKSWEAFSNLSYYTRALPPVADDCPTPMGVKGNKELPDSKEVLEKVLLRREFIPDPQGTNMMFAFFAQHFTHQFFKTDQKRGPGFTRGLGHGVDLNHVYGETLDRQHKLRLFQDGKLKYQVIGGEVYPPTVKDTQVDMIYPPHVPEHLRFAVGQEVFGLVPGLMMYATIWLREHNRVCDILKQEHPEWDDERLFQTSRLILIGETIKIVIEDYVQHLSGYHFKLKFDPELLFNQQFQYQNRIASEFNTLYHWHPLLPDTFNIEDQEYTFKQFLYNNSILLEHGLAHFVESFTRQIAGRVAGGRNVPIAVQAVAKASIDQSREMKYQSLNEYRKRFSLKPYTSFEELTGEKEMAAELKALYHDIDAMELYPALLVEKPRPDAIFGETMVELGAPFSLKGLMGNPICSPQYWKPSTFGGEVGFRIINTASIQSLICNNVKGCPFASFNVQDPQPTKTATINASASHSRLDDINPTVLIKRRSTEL
Put plainly: Inhibition of COX-2 in rat peritoneal macrophages assessed as reduction in PGE2 production using radiolabelled-arachidonic acid as substrate pretreated for 30 mins followed by substrate addition measured after 30 mins.

Data set [5] can be described thus: Lipid/water partition coefficient, log P of the compound. The class given is physicochemical.
Data set [6] concerns Rattus norvegicus. Put plainly: In-vivo inhibition of COX2 in rat at 20 mg/kg measured after 120 mins. The class given is functional. The settings on record: 2 h.
The test system of data set [7] is Rattus norvegicus. As to the kind of experiment: In-vivo inhibition of COX2 in rat at 20 mg/kg measured after 60 mins. The class given is functional. The settings on record: 1 h.
In data set [8] the test system is Rattus norvegicus. As to the kind of experiment: In-vivo inhibition of COX2 in rat at 20 mg/kg measured after 90 mins. It counts as functional. The settings on record: 1.5 h.
The test system of data set [9] is Rattus norvegicus. As to the kind of experiment: In-vivo inhibition of COX2 in rat at 20 mg/kg measured after 40 mins. It counts as functional.
The subject of data set [10] is Rattus norvegicus. Put plainly: In-vivo inhibition of COX2 in rat at 20 mg/kg measured after 20 mins. The class given is functional.
Data set [11] has as its system Rattus norvegicus. Put plainly: Anti-inflammatory activity in rat assessed as reduction in PGE2 release at 20 mg/kg measured after 2 hrs. The class given is functional, organism-based.

`CN1C=CN(C2SC(C(Cl)(Cl)Cl)=CN2c2ccc(S(N)(=O)=O)cc2)C=C1` (stereo not given): the half-maximal inhibitory concentration (IC50) in data set [1] was determined as 88.6 µM; in [4], 11.6 µM. This compound also showed a pKa in data set [2] of 7.76. Also, the “Ratio IC50” value in data set [3] was 7.7. In addition, the logP in data set [5] is 3.13.
`CN1C=CN(C2OC(C(F)(F)F)=CN2c2ccc(S(N)(=O)=O)cc2)C=C1` (stereo not given): the half-maximal inhibitory concentration (IC50) turned out to be 55.6 µM in data set [1] and 1.27 µM in data set [4]. In [2], the pKa stood at 7.18. The “Ratio IC50” value in data set [3] is 43.8. This compound also yielded a logP in data set [5] of 1.68.
The matching figures for `CC1=CN(c2ccc(S(N)(=O)=O)cc2)C(N2C=CN(C)C=C2)O1` (stereo not given): 98.5 µM, 20.1 µM, 7.01, 4.9 and 1.04.
Regarding `Cc1ccc(-c2cc(C(F)(F)F)nn2-c2ccc(S(N)(=O)=O)cc2)cc1` [CELECOXIB], the inhibition in vivo at 20 mg/kg came out at 100% with Rattus norvegicus [6]; 89.1% in the data set with Rattus norvegicus [7]; 100% in the data set with Rattus norvegicus [8]; 68.4% in the data set on Rattus norvegicus [9]; 45.3% with Rattus norvegicus [10].
Turning to `CC1=CN(c2ccc(S(N)(=O)=O)cc2)C(C2C=CN(C)C=C2)N1` (stereo not given), in the data set on Rattus norvegicus [11], the outcome was Active.
Consider `CN1C=CC(C2SC(C(Cl)(Cl)Cl)=CN2c2ccc(S(N)(=O)=O)cc2)C=C1` (stereo not given), for which the figures for the 50% inhibitory concentration (IC50) in [1] and in data set [4] were 98.2 µM and 12.7 µM, respectively. The compound further had a pKa in data set [2] of 8. Besides, the “Ratio IC50” value in data set [3] turned out to be 7.7. In [5], this compound yielded a log partition coefficient (logP) of 3.5.
The matching figures for `CC1=CN(c2ccc(S(N)(=O)=O)cc2)C(C2C=CN(C)C=C2)S1` (stereo not given): 56.9 µM, 1.53 µM, 7.39, 37.1 and 2.12.
For the compound `CN1C=CC(C2OC(C(Cl)(Cl)Cl)=CN2c2ccc(S(N)(=O)=O)cc2)C=C1` (stereo not given), the results for the IC50 in data set [1] and in [4] were 83.1 µM and 13.7 µM, respectively. This compound gave a pKa in [2] of 7.63. For the same compound, in data set [3], the “Ratio IC50” value was 6.1. The same compound gave a lipophilicity (logP) in data set [5] of 2.78.
Turning to `CN1C=CC(C2OC(C(F)(F)F)=CN2c2ccc(S(N)(=O)=O)cc2)C=C1` (stereo not given), the IC50 in data set [1] was 50.2 µM; in data set [4], 0.053 µM. Further, the pKa in [2] is 7.33. The inhibition in vivo at 20 mg/kg in the data set on Rattus norvegicus [6] turned out to be 100%; in the data set with Rattus norvegicus [7], 87.5%; in the data set on Rattus norvegicus [8], 99.6%; in the data set with Rattus norvegicus [9], 64.9%; in the data set on Rattus norvegicus [10] it was 44.6%. The “Ratio IC50” value in data set [3] turned out to be 947.5. For the same compound, the lipophilicity (logP) in data set [5] stood at 2.05. Besides, the outcome in the data set on Rattus norvegicus [11] was Active.
With `CN1C=CC(C2SC(C(F)(F)F)=CN2c2ccc(S(N)(=O)=O)cc2)C=C1` (stereo not given), the figures for the IC50 in data set [1] and in data set [4] were 80.5 µM and 8.08 µM, respectively. The same compound returned a pKa in data set [2] of 7.62. In addition, the “Ratio IC50” value in [3] was determined as 10. Also, in [5], the logP was 2.77.
For the compound `CC1=CN(c2ccc(S(N)(=O)=O)cc2)C(C2C=CN(C)C=C2)O1` (stereo not given), the IC50 in data set [1] came to 95.2 µM; in data set [4] it was 17.4 µM. Also, in [2], the pKa came to 7.09. The “Ratio IC50” value in data set [3] is given as 5.5. The logP in data set [5] was 1.4.
As for `CN1C=CN(C2OC(C(Cl)(Cl)Cl)=CN2c2ccc(S(N)(=O)=O)cc2)C=C1` (stereo not given), the IC50 stood at 53.4 µM in [1] and 0.099 µM in data set [4]. The pKa in data set [2] amounted to 7.55. Also, the inhibition in vivo at 20 mg/kg was 97.9% in the data set on Rattus norvegicus [6]; 85.9% in the data set on Rattus norvegicus [7]; 95.4% in the data set on Rattus norvegicus [8]; 60.9% in the data set with Rattus norvegicus [9]; 40.6% in the data set on Rattus norvegicus [10]. The “Ratio IC50” value in data set [3] turned out to be 539.3. The logP in data set [5] was found to be 2.41. Further, the outcome with Rattus norvegicus [11] was Active.
Regarding `CN1C=CN(C2NC(C(F)(F)F)=CN2c2ccc(S(N)(=O)=O)cc2)C=C1` (stereo not given), the result in the data set with Rattus norvegicus [11] was Active.
Consider `CC1=CN(c2ccc(S(N)(=O)=O)cc2)C(N2C=CN(C)C=C2)S1` (stereo not given), for which the IC50 in data set [1] turned out to be 76.9 µM; in data set [4], 16.4 µM. In data set [2], this compound returned a pKa of 7.2. Also, in data set [3], the “Ratio IC50” value is on record as 4.8. In addition, the log partition coefficient (logP) in data set [5] came out at 1.75.
As to `CN1C=CN(C2SC(C(F)(F)F)=CN2c2ccc(S(N)(=O)=O)cc2)C=C1` (stereo not given), the IC50 came to 52.4 µM in data set [1] and 0.0793 µM in data set [4]. The same compound had a pKa in [2] of 7.5. The inhibition in vivo at 20 mg/kg is 98% in the data set on Rattus norvegicus [6]; 86.1% in the data set with Rattus norvegicus [7]; 97.3% with Rattus norvegicus [8]; 63.1% in the data set on Rattus norvegicus [9]; 42.5% with Rattus norvegicus [10]. Moreover, in [3], the “Ratio IC50” value came out at 660.3. For the same compound, the logP in data set [5] stood at 2.38. Moreover, the outcome in the data set with Rattus norvegicus [11] was Active.

What is called IC50 is the midpoint of a concentration-inhibition curve. The term pKa denotes the pH at which an ionisable group is half protonated. Usually logP stands for a log measure of how a compound divides between an organic and an aqueous phase. Read a high logP as a more lipophilic compound. As usually defined, the inhibition in vivo is the relative decrease from the control value, in per cent. Low values mean little suppression, high ones strong suppression.

Values taken from ChEMBL document CHEMBL4043129, “Design, synthesis and bioactivities of Celecoxib analogues or derivatives” (Bioorg Med Chem, 2017).
